Measurements as given in ChEMBL document CHEMBL5030505, “Assessment of NR4A Ligands That Directly Bind and Modulate the Orphan Nuclear Receptor Nurr1” (J Med Chem, 2020).
Calls of active or inactive are those of the source. No cut-off for these calls is given here.

Key:
Format in all cases: cell-based
[1] = system: HEK293T; experiment: Modulation of Gal4-fused VP16 expressed in HEK293T cells co-transfected with UAS repoter gene assessed as increase in luciferase activity at 0.01 to 100 uM incubated for 18 hrs by luciferase reporter gene assay; details: Human alphaherpesvirus 2, filed as modulator, dose 0.01-100 µM
How it was run: (§1)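 Cells in 10-cm dishes were transfected with Gal4-VP16 expression plasmid (2 μg) plus 5xUAS-luciferase reporter (2 μg) for 18 h. They were replated at 10,000 cells/well for 4 h, then given ligand or vehicle (water, ethanol or DMSO) in quadruplicate for 18 h. Luciferase was read with Britelite Plus. Fold change is versus vehicle-treated cells, with one-way ANOVA versus vehicle.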

[2] = target: Nuclear receptor subfamily 4 group A member 2 (Homo sapiens) (UniProt P43354); experiment: Modulation of full length human Nurr1 expressed in SKNBE(2) cells co-transfected with RXRalpha and luciferase reporter plasmid harboring NurRE response element assessed as increase in luciferase activity at 100 uM incubated for 18 hrs by luciferase reporter gene assay; details: SKNBE2, filed as modulator
Sequence of Nuclear receptor subfamily 4 group A member 2 (Homo sapiens) (P43354 whole entry): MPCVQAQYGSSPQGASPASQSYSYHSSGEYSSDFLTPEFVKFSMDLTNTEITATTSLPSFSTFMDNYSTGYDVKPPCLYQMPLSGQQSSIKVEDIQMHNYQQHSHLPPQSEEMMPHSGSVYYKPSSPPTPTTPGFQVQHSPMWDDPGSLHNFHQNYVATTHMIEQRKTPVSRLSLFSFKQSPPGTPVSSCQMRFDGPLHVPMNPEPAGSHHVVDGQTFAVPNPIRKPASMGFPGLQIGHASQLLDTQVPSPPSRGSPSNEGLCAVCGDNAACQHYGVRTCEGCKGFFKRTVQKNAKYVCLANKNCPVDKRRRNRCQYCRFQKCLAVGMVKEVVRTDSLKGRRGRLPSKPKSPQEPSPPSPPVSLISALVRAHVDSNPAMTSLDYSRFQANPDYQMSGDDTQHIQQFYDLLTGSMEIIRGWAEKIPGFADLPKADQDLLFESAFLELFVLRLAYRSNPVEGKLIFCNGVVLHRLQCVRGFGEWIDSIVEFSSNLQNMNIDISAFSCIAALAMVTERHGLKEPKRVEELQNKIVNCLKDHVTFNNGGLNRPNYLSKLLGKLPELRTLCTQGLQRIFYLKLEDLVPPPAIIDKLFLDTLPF
How it was run: (§2)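 SK-N-BE(2)-C cells were kept in 1:1 EMEM/F12 with 10% FBS at 37°C and 5% CO2. They were cotransfected with full-length Nurr1 (1 μg), full-length RXRα (1 μg) and 3xNBRE- or 3xNurRE-luc reporter (6 μg) for 18 h, replated at 10,000 cells/well for 4 h, and then treated with ligand or vehicle in quadruplicate for 18 h. The readout was luciferase luminescence as fold over vehicle, reported as mean ± s.e.m. (n=4) from 2 independent experiments, one-way ANOVA.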

[3] = target: Nuclear receptor subfamily 4 group A member 2 (Homo sapiens) (UniProt P43354); experiment: Modulation of full length human Nurr1 expressed in SKNBE(2) cells co-transfected with luciferase reporter plasmid harboring NBRE response element assessed as increase in luciferase activity at 100 uM incubated for 18 hrs by luciferase reporter gene assay; details: SKNBE2, filed as modulator
How it was run: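 Transfection of SK-N-BE(2)-C cells (1:1 EMEM/F12, 10% FBS, 37°C, 5% CO2) used full-length Nurr1 alone (2 μg, no RXRα) with 3xNBRE- or 3xNurRE-luciferase reporter (6 μg) for 18 h. Cells were replated at 10,000/well for 4 h, then exposed to ligand or vehicle in quadruplicate for 18 h. Luminescence was expressed as fold over vehicle, as mean ± s.e.m. (n=4) from 2 independent experiments, one-way ANOVA against vehicle.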

[4] = system: HEK-293T; experiment: Cytotoxicity in human HEK293T cells assessed as reduction in cell viability at 0.01 to 100 uM incubated for 18 hrs by Cell Titer-Glo assay; details: dose 0.01-100 µM
How it was run: (§3)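 Cells seeded at 1.5 million per 10-cm dish. Next day they were replated at 10,000 cells/well and rested 4 h. Ligand or vehicle (water, ethanol or DMSO, by ligand) was added in dose-response format in quadruplicate. After 18 h, viability was read by CellTiter-Glo luminescence. Data are mean ± s.e.m., generally representative of 2 independent experiments. One-way ANOVA versus vehicle.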

[5] = target: Nuclear receptor subfamily 4 group A member 2 (Homo sapiens) (UniProt P43354); experiment: Modulation of full length human Nurr1 expressed in PC12 cells co-transfected with RXRalpha and luciferase reporter plasmid harboring NurRE response element assessed as increase in luciferase activity at 100 uM incubated for 18 hrs by luciferase reporter gene assay; details: PC-12, filed as modulator
How it was run: (§4)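 PC12 cells were grown at 37°C and 5% CO2 in […] medium with 15% horse serum and 2.5% FBS. They were transfected with full-length Nurr1 (1 μg) plus full-length RXRα (1 μg) and 3xNBRE- or 3xNurRE-luciferase reporter (6 μg) for 18 h, then replated at 10,000 cells/well for 4 h. Ligand or vehicle (water, ethanol or DMSO) was added in quadruplicate for 18 h. Luminescence was read as fold change over vehicle. Results are mean ± s.e.m., n=4, from 2 independent experiments, analysed by one-way ANOVA against vehicle.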

[6] = target: Nuclear receptor subfamily 4 group A member 2 (Homo sapiens) (UniProt P43354); experiment: Modulation of full length human Nurr1 expressed in HEK293T cells co-transfected with luciferase reporter plasmid harboring NurRE response element assessed as increase in luciferase activity at 100 uM incubated for 18 hrs by luciferase reporter gene assay; details: filed as modulator
How it was run: (§5)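 Full-length Nurr1 plasmid, alone (2 μg) or 1 μg plus full-length RXRα (1 μg), cotransfected with 3xNBRE- or 3xNurRE-luciferase reporter (6 μg) using Lipofectamine 2000, 18 h. Cells replated at 10,000/well for 4 h. Four ligand concentrations, or vehicle (water, ethanol or DMSO), added in quadruplicate for 18 h. Luciferase read. Fold change vs vehicle, mean ± s.e.m., one-way ANOVA vs vehicle.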

[7] = system: PC-12; experiment: Modulation of Gal4-fused VP16 expressed in PC12 cells co-transfected with UAS repoter gene assessed as increase in luciferase activity at 0.01 to 100 uM incubated for 18 hrs by luciferase reporter gene assay; details: Human alphaherpesvirus 2, filed as modulator, dose 0.01-100 µM; how it was run: as §1
[8] = target: Nuclear receptor subfamily 4 group A member 2 (Homo sapiens) (UniProt P43354); experiment: Modulation of full length human Nurr1 expressed in HEK293T cells co-transfected with luciferase reporter plasmid harboring NBRE response element assessed as increase in luciferase activity at 100 uM incubated for 18 hrs by luciferase reporter gene assay; details: filed as modulator; how it was run: as §5
[9] = system: PC-12; experiment: Cytotoxicity in rat PC-12 cells assessed as reduction in cell viability at 0.01 to 100 uM incubated for 18 hrs by Cell Titer-Glo assay; details: pc-12, 18 h, dose 0.01-100 µM; how it was run: as §3
[10] = system: SK-N-BE(2); experiment: Cytotoxicity in human SKNBE2 cells assessed as reduction in cell viability at 0.01 to 100 uM incubated for 18 hrs by Cell Titer-Glo assay; details: dose 0.01-100 µM; how it was run: as §3
[11] = target: Nuclear receptor subfamily 4 group A member 2 (Homo sapiens) (UniProt P43354); experiment: Modulation of full length human Nurr1 expressed in HEK293T cells co-transfected with RXRalpha and luciferase reporter plasmid harboring NurRE response element assessed as increase in luciferase activity at 100 uM incubated for 18 hrs by luciferase reporter gene assay; details: filed as modulator; how it was run: as §5
[12] = target: Nuclear receptor subfamily 4 group A member 2 (Homo sapiens) (UniProt P43354); experiment: Modulation of full length human Nurr1 expressed in SKNBE(2) cells co-transfected with RXRalpha and luciferase reporter plasmid harboring NBRE response element assessed as increase in luciferase activity at 100 uM incubated for 18 hrs by luciferase reporter gene assay; details: SKNBE2, filed as modulator; how it was run: as §2
[13] = target: Nuclear receptor subfamily 4 group A member 2 (Homo sapiens) (UniProt P43354); experiment: Modulation of full length human Nurr1 expressed in PC12 cells co-transfected with RXRalpha and luciferase reporter plasmid harboring NBRE response element assessed as increase in luciferase activity at 100 uM incubated for 18 hrs by luciferase reporter gene assay; details: PC-12, filed as modulator; how it was run: as §4
[14] = target: Nuclear receptor subfamily 4 group A member 2 (Homo sapiens) (UniProt P43354); experiment: Modulation of full length human Nurr1 expressed in PC12 cells co-transfected with luciferase reporter plasmid harboring NBRE response element assessed as increase in luciferase activity at 100 uM incubated for 18 hrs by luciferase reporter gene assay; details: PC-12, filed as modulator
How it was run: (§6)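 Here PC12 cells (FK-12 medium, 15% horse serum, 2.5% FBS, 37°C, 5% CO2) received full-length Nurr1 (2 μg) without RXRα, plus 3xNBRE- or 3xNurRE-luciferase reporter (6 μg), for 18 h. Cells were replated at 10,000/well for 4 h, then treated with ligand or vehicle in quadruplicate for 18 h. Luciferase luminescence was normalized to vehicle-treated cells. Results are mean ± s.e.m. (n=4) from 2 independent experiments, with one-way ANOVA against vehicle.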

[15] = target: Nuclear receptor subfamily 4 group A member 2 (Homo sapiens) (UniProt P43354); experiment: Modulation of full length human Nurr1 expressed in SKNBE(2) cells co-transfected with luciferase reporter plasmid harboring NurRE response element assessed as increase in luciferase activity at 100 uM incubated for 18 hrs by luciferase reporter gene assay; details: SKNBE2, filed as modulator
[16] = target: Nuclear receptor subfamily 4 group A member 2 (Homo sapiens) (UniProt P43354); experiment: Modulation of full length human Nurr1 expressed in PC12 cells co-transfected with luciferase reporter plasmid harboring NurRE response element assessed as increase in luciferase activity at 100 uM incubated for 18 hrs by luciferase reporter gene assay; details: PC-12, filed as modulator; how it was run: as §6
[17] = target: Nuclear receptor subfamily 4 group A member 2 (Homo sapiens) (UniProt P43354); experiment: Modulation of full length human Nurr1 expressed in HEK293T cells co-transfected with RXRalpha and luciferase reporter plasmid harboring NBRE response element assessed as increase in luciferase activity at 100 uM incubated for 18 hrs by luciferase reporter gene assay; details: filed as modulator; how it was run: as §5

COCCOCc1ccc(-c2cc3onc(-c4ccccc4)c3c(=O)n2C)cc1
Activity [1]: Active
Activity [2]: Active
Activity [3]: Active
Activity [4]: Non-Toxic
Activity [5]: Active
Activity [6]: Active
Activity [7]: Active
Activity [8]: Active
Activity [9]: Non-Toxic
Activity [10]: Non-Toxic
Activity [11]: Active
Activity [12]: Active
Activity [13]: Active
Activity [14]: Active
Activity [15]: Active
Activity [16]: Active
Activity [17]: Active
